Laboratory results from ChEMBL document CHEMBL1240474, “Pharmacological evaluation and characterizations of newly synthesized 1,2,4-triazoles” (2010).
In brackets after ≈: the same amount, converted by molar mass.

Assays:
Format in all cases: functional
[1] = test system: Escherichia coli; experiment: Antibacterial activity against Escherichia coli MTCC 443 by broth microdilution method
How it was run: (§1)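 Serial dilutions in Mueller Hinton broth, drugs diluted in DMSO from a 2000 µg/ml stock, inoculum adjusted by turbidity to 10⁸ CFU/ml, ampicillin as reference. Primary screen at 500, 250 and 125 µg/ml; actives retested at 100 down to 1.5625 µg/ml. Incubated overnight at 37 °C.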

[2] = test system: Mycobacterium tuberculosis; experiment: Antimycobacterial activity against Mycobacterium tuberculosis H37Rv at MIC concentration after up to 28 days
[3] = test system: Streptococcus pyogenes; experiment: Antibacterial activity against Streptococcus pyogenes MTCC 442 by broth microdilution method; how it was run: as §1
[4] = test system: Staphylococcus aureus; experiment: Antibacterial activity against Staphylococcus aureus MTCC 96 by broth microdilution method; how it was run: as §1
[5] = test system: Candida albicans; experiment: Antifungal activity against Candida albicans MTCC 227 by broth microdilution method
[6] = test system: Pseudomonas aeruginosa; experiment: Antibacterial activity against Pseudomonas aeruginosa MTCC 2488 by broth microdilution method; how it was run: as §1
[7] = test system: Aspergillus niger; experiment: Antifungal activity against Aspergillus niger MTCC 282 by broth microdilution method
[8] = test system: Aspergillus clavatus; experiment: Antifungal activity against Aspergillus clavatus MTCC 1323 by broth microdilution method
[9] = test system: Mycobacterium tuberculosis; experiment: Antimycobacterial activity against Mycobacterium tuberculosis H37Rv after up to 28 days; conditions: 672 h
How it was run: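 Lowenstein-Jensen agar dilution against M. tuberculosis H37Rv. Compounds were made up as 2000 µg/ml DMSO stocks and added to liquid L.J. medium at primary levels of 1000, 500 and 250 µg/ml and secondary levels of 200–3.25 µg/ml. The medium was inspissated, held 24 h at 37 °C, then streaked with bacilli from saline suspension. Growth was read at 12, 22 and 28 days against drug-free controls. MIC was the lowest concentration giving no colonies or fewer than 20.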

Row | Structure (SMILES) | MIC [1] [µg/mL] | inhibition (INH) [2] [%] | MIC [3] [µg/mL] | MIC [4] [µg/mL] | MIC [5] [µg/mL] | MIC [6] [µg/mL] | MIC [7] [µg/mL] | MIC [8] [µg/mL] | MIC [9] [µg/mL]
1 | NNc1nc2ccc(F)cc2s1 | 250 (≈ 1360 µM) | 98 | 250 (≈ 1360 µM) | 500 (≈ 2730 µM) | 250 (≈ 1360 µM) | 250 (≈ 1360 µM) | > 1000 | > 1000 | 250 (≈ 1360 µM)
2 | NNc1nc2ccc(Br)cc2s1 | 500 (≈ 2050 µM) | 97 | 500 (≈ 2050 µM) | 250 (≈ 1020 µM) | 500 (≈ 2050 µM) | 500 (≈ 2050 µM) | 500 (≈ 2050 µM) | 500 (≈ 2050 µM) | 500 (≈ 2050 µM)
3 | NNc1nc2ccc([N+](=O)[O-])cc2s1 | 250 (≈ 1190 µM) | 99 | 500 (≈ 2380 µM) | 500 (≈ 2380 µM) | 500 (≈ 2380 µM) | 250 (≈ 1190 µM) | 500 (≈ 2380 µM) | 1000 (≈ 4760 µM) | 250 (≈ 1190 µM)
4 | Cc1ccc2nc(NN)sc2c1 | 100 (≈ 558 µM) | 98 | 250 (≈ 1390 µM) | 250 (≈ 1390 µM) | 250 (≈ 1390 µM) | 500 (≈ 2790 µM) | 1000 (≈ 5580 µM) | > 1000 | 1000 (≈ 5580 µM)
5 | COc1ccc2nc(NN)sc2c1 | 62.5 (≈ 320 µM) | 99 | 250 (≈ 1280 µM) | 200 (≈ 1020 µM) | 500 (≈ 2560 µM) | 125 (≈ 640 µM) | 500 (≈ 2560 µM) | 250 (≈ 1280 µM) | 50 (≈ 256 µM)
6 | NNc1nc2ccc(Cl)cc2s1 | 100 (≈ 501 µM) | 99 | 500 (≈ 2500 µM) | 500 (≈ 2500 µM) | 250 (≈ 1250 µM) | 125 (≈ 626 µM) | 200 (≈ 1000 µM) | 250 (≈ 1250 µM) | 200 (≈ 1000 µM)
7 | Cc1cccc2sc(NN)nc12 | 250 (≈ 1390 µM) | 98 | 500 (≈ 2790 µM) | 500 (≈ 2790 µM) | 500 (≈ 2790 µM) | 250 (≈ 1390 µM) | 250 (≈ 1390 µM) | 200 (≈ 1120 µM) | 500 (≈ 2790 µM)
8 | NNc1nc2c([N+](=O)[O-])cccc2s1 | 500 (≈ 2380 µM) | 98 | 250 (≈ 1190 µM) | 500 (≈ 2380 µM) | 200 (≈ 951 µM) | 250 (≈ 1190 µM) | 250 (≈ 1190 µM) | 200 (≈ 951 µM) | 500 (≈ 2380 µM)
9 | NNc1nc2cc(Cl)c(Cl)cc2s1 | 100 (≈ 427 µM) | 99 | 500 (≈ 2140 µM) | 250 (≈ 1070 µM) | 500 (≈ 2140 µM) | 125 (≈ 534 µM) | 500 (≈ 2140 µM) | 1000 (≈ 4270 µM) | 250 (≈ 1070 µM)
10 | NNc1nc2c(Cl)cccc2s1 | 250 (≈ 1250 µM) | 99 | 500 (≈ 2500 µM) | 500 (≈ 2500 µM) | 1000 (≈ 5010 µM) | 250 (≈ 1250 µM) | 500 (≈ 2500 µM) | 500 (≈ 2500 µM) | 100 (≈ 501 µM)
11 | Cc1ccc(-c2nnc(-c3cccnc3)o2)cc1 | 250 (≈ 1050 µM) | 98 | 250 (≈ 1050 µM) | 100 (≈ 421 µM) | 1000 (≈ 4210 µM) | 100 (≈ 421 µM) | 500 (≈ 2110 µM) | 500 (≈ 2110 µM) | 500 (≈ 2110 µM)
12 | Cc1ccc(-c2nnc(-c3cccnc3)n2Nc2nc3ccc(F)cc3s2)cc1 | 250 (≈ 621 µM) | 98 | 100 (≈ 248 µM) | 125 (≈ 311 µM) | 500 (≈ 1240 µM) | 250 (≈ 621 µM) | 500 (≈ 1240 µM) | 250 (≈ 621 µM) | 200 (≈ 497 µM)
13 | Cc1ccc(-c2nnc(-c3cccnc3)n2Nc2nc3ccc(Br)cc3s2)cc1 | 100 (≈ 216 µM) | 99 | 125 (≈ 270 µM) | 125 (≈ 270 µM) | 1000 (≈ 2160 µM) | 100 (≈ 216 µM) | 500 (≈ 1080 µM) | 1000 (≈ 2160 µM) | 50 (≈ 108 µM)
14 | Cc1ccc(-c2nnc(-c3cccnc3)n2Nc2nc3ccc([N+](=O)[O-])cc3s2)cc1 | 100 (≈ 233 µM) | 98 | 125 (≈ 291 µM) | 250 (≈ 582 µM) | 500 (≈ 1160 µM) | 200 (≈ 466 µM) | 500 (≈ 1160 µM) | 500 (≈ 1160 µM) | 200 (≈ 466 µM)
15 | Cc1ccc(-c2nnc(-c3cccnc3)n2Nc2nc3ccc(C)cc3s2)cc1 | 125 (≈ 314 µM) | 99 | 100 (≈ 251 µM) | 100 (≈ 251 µM) | 500 (≈ 1250 µM) | 250 (≈ 627 µM) | 1000 (≈ 2510 µM) | > 1000 | 50 (≈ 125 µM)
16 | COc1ccc2nc(Nn3c(-c4ccc(C)cc4)nnc3-c3cccnc3)sc2c1 | 250 (≈ 603 µM) | 99 | 250 (≈ 603 µM) | 250 (≈ 603 µM) | 250 (≈ 603 µM) | 125 (≈ 302 µM) | 500 (≈ 1210 µM) | 1000 (≈ 2410 µM) | 62.5 (≈ 151 µM)
17 | Cc1ccc(-c2nnc(-c3cccnc3)n2Nc2nc3ccc(Cl)cc3s2)cc1 | 250 (≈ 597 µM) | 99 | 500 (≈ 1190 µM) | 500 (≈ 1190 µM) | 500 (≈ 1190 µM) | 125 (≈ 298 µM) | 500 (≈ 1190 µM) | 250 (≈ 597 µM) | 100 (≈ 239 µM)
18 | Cc1ccc(-c2nnc(-c3cccnc3)n2Nc2nc3c(C)cccc3s2)cc1 | 250 (≈ 627 µM) | 98 | 250 (≈ 627 µM) | 500 (≈ 1250 µM) | 100 (≈ 251 µM) | 500 (≈ 1250 µM) | 250 (≈ 627 µM) | 200 (≈ 502 µM) | 500 (≈ 1250 µM)
19 | Cc1ccc(-c2nnc(-c3cccnc3)n2Nc2nc3c([N+](=O)[O-])cccc3s2)cc1 | 12.5 (≈ 29.1 µM) | 99 | 250 (≈ 582 µM) | 500 (≈ 1160 µM) | 1000 (≈ 2330 µM) | 25 (≈ 58.2 µM) | 500 (≈ 1160 µM) | 500 (≈ 1160 µM) | 50 (≈ 116 µM)
20 | Cc1ccc(-c2nnc(-c3cccnc3)n2Nc2nc3cc(Cl)c(Cl)cc3s2)cc1 | 100 (≈ 221 µM) | 99 | 500 (≈ 1100 µM) | 250 (≈ 551 µM) | 200 (≈ 441 µM) | 500 (≈ 1100 µM) | 500 (≈ 1100 µM) | 250 (≈ 551 µM) | 100 (≈ 221 µM)
21 | Cc1ccc(-c2nnc(-c3cccnc3)n2Nc2nc3c(Cl)cccc3s2)cc1 | 125 (≈ 298 µM) | 99 | 500 (≈ 1190 µM) | 250 (≈ 597 µM) | 500 (≈ 1190 µM) | 500 (≈ 1190 µM) | > 1000 | 1000 (≈ 2390 µM) | 25 (≈ 59.7 µM)
22 | CC1(C)S[C@@H]2[C@H](NC(=O)[C@H](N)c3ccccc3)C(=O)N2[C@H]1C(=O)O [AMPICILLIN] | 100 (≈ 286 µM) |  | 100 (≈ 286 µM) | 250 (≈ 715 µM) |  | 100 (≈ 286 µM) |  |  | 
23 | COC1=CC(=O)C[C@@H](C)[C@]12Oc1c(Cl)c(OC)cc(OC)c1C2=O [GRISEOFULVIN] |  |  |  |  | 500 (≈ 1420 µM) |  | 100 (≈ 283 µM) | 100 (≈ 283 µM) | 
24 | CO[C@H]1/C=C/O[C@@]2(C)Oc3c(C)c(O)c4c(O)c(c(/C=N/N5CCN(C)CC5)c(O)c4c3C2=O)NC(=O)/C(C)=C\C=C\[C@H](C)[C@H](O)[C@@H](C)[C@@H](O)[C@@H](C)[C@H](OC(C)=O)[C@@H]1C [RIFAMPIN] |  | 98 |  |  |  |  |  |  | 40 (≈ 48.6 µM)
